From PMC3700807 (Planta medica, 2011)

Tests used:
[1] = tested on: Plasmodium falciparum D6 (chloroquine-sensitive clone); experiment: In vitro antiplasmodial assay; assay type: cell-based; details: chloroquine-sensitive clone D6
[2] = tested on: Plasmodium falciparum W2 (chloroquine-resistant clone); experiment: In vitro antiplasmodial assay; assay type: cell-based; details: chloroquine-resistant clone W2
VERO cells = experiment: Cytotoxicity to VERO cells; assay type: cell-based
[3] = tested on: Leishmania donovani promastigotes; experiment: Antileishmanial assay, promastigotes; assay type: cell-based; details: 26 °C, 72 hours; mean ± S.D. of three observations
[4] = tested on: Leishmania donovani axenic amastigotes; experiment: Antileishmanial assay, axenic amastigotes; assay type: cell-based; details: 37 °C, 72 hours; mean ± S.D. of three observations
[5] = tested on: Leishmania donovani amastigotes in THP1 macrophage cultures; experiment: Antileishmanial macrophage-amastigote assay; assay type: cell-based; details: amastigotes in THP1 macrophage cultures; mean ± S.D. of three observations
Transformed THP1 cells = experiment: Cytotoxicity to PMA transformed THP1 cells; assay type: cell-based
[6] = tested on: Candida albicans (ATCC 90028); experiment: Antimicrobial susceptibility assay, C. albicans; assay type: cell-based; details: highest test concentration 20 μg/mL
In short: (§1)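 Yeasts were tested by a modified CLSI broth-dilution method, with growth monitored by optical density. Amphotericin B was the drug control in each assay. IC50 (50% inhibition vs controls) was curve-fitted from duplicate readings. MIC is the lowest concentration allowing no detectable growth. For MFC, 5 μL from each clear well was plated on agar and incubated until growth was seen.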

C. glabrata (ATCC 90030) = experiment: Antimicrobial susceptibility assay, C. glabrata; assay type: cell-based; details: highest test concentration 20 μg/mL
In short: as §1

C. krusei (ATCC 6258) = experiment: Antimicrobial susceptibility assay, C. krusei; assay type: cell-based; details: highest test concentration 20 μg/mL
In short: as §1

[7] = tested on: Cryptococcus neoformans (ATCC 90113); experiment: Antimicrobial susceptibility assay, C. neoformans; assay type: cell-based; details: highest test concentration 20 μg/mL
In short: as §1

[8] = tested on: Aspergillus fumigatus (ATCC 204305); experiment: Antimicrobial susceptibility assay, A. fumigatus; assay type: cell-based; details: highest test concentration 20 μg/mL
In short: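 Broth-dilution susceptibility test in medium with 5% Alamar Blue for growth detection. Amphotericin B was the drug control in each assay. IC50 (50% inhibition vs controls) was curve-fitted from duplicate readings. MIC is the lowest concentration with no detectable growth. For MFC, 5 μL from each clear well was moved to agar and incubated until growth appeared.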

[9] = tested on: Staphylococcus aureus (ATCC 29213); experiment: Antimicrobial susceptibility assay, S. aureus; assay type: cell-based; details: highest test concentration 20 μg/mL
In short: (§2)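 Bacteria were tested by a modified CLSI broth-dilution method, with growth read as optical density. Ciprofloxacin was the drug control in each assay. IC50 (50% inhibition relative to controls) was fitted from duplicate readings. MIC is the lowest concentration with no detectable growth. For MBC, 5 μL from each clear well was transferred to agar and incubated until growth appeared.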

[10] = tested on: methicillin-resistant S aureus (MRSA, ATCC 33591); experiment: Antimicrobial susceptibility assay, MRSA; assay type: cell-based, Staphylococcus aureus; details: highest test concentration 20 μg/mL
In short: as §2

[11] = tested on: Mycobacterium intracellulare (ATCC 23068); experiment: Antimicrobial susceptibility assay, M. intracellulare; assay type: cell-based; details: highest test concentration 20 μg/mL
In short: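 Mycobacterium intracellulare (ATCC 23068) was tested by a modified broth susceptibility method, with growth detected in medium containing 5% Alamar Blue. IC50 was fitted against untreated controls from duplicate readings. MIC was taken as the lowest concentration with no detectable growth. For MBC, clear wells were subcultured onto agar and incubated until growth appeared. Ciprofloxacin was included as the drug control in each assay.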

Which “P. falciparum D6 IC50” value [1] does the source give for `C[C@@H]1N[C@H](CCCCCCCCCCc2cc(CCCCCCCCCC[C@@H]3CC[C@H](O)[C@H](C)N3)c3[n+](c2)CCC3)CC[C@@H]1O` [Compound 7, juliprosine] here?
The value was 0.17 ± 0.035 µg/mL.

And the “P. falciparum W2 IC50” value [2]?
Its value is 0.15 ± 0.06 µg/mL.

What about the “VERO IC50” value (VERO cells) of the same compound?
Its value is over 23.8 µg/mL.

And the “Leishmania donovani Promastigotes IC50” value [3]?
The value was 1.38 ± 0.23 µg/mL.

What about the “Leishmania donovani Promastigotes IC90” value [3] of the same compound?
Its value is 5.85 ± 0.72 µg/mL.

And the “Leishmania donovani Axenic Amastigotes IC50” value [4]?
The value was 2.58 ± 0.37 µg/mL.

What about the “Leishmania donovani Axenic Amastigotes IC90” value [4] of the same compound?
The value was 29.8 ± 4.3 µg/mL.

What about the “Leishmania donovani Macrophage-Amastigotes IC50” value [5] of the same compound?
The value was 3.08 ± 0.43 µg/mL.

What about the “Leishmania donovani Macrophage-Amastigotes IC90” value [5] of the same compound?
Its value is 7.89 ± 1.91 µg/mL.

What about the “Cytotoxicity (Transformed THP1 cells) IC50” value (Transformed THP1 cells) of the same compound?
The value was 19.5 ± 1.0 µg/mL.

And the “Cytotoxicity (Transformed THP1 cells) IC90” value (Transformed THP1 cells)?
Its value is over 20 µg/mL.

What about the “C. albicans IC50” value [6] of the same compound?
The value was “-/-/- ((-) = Not active at the highest test concentration of 20 μg/mL)”.

And the “C. albicans MFC” value [6]?
Its value is “-/-/- ((-) = Not active at the highest test concentration of 20 μg/mL)”.

What about the “C. albicans MIC” value [6] of the same compound?
The value was “-/-/- ((-) = Not active at the highest test concentration of 20 μg/mL)”.

And the “C. glabrata IC50” value (C. glabrata (ATCC 90030))?
Its value is “-/-/- ((-) = Not active at the highest test concentration of 20 μg/mL)”.

And the “C. glabrata MFC” value (C. glabrata (ATCC 90030))?
The value was “-/-/- ((-) = Not active at the highest test concentration of 20 μg/mL)”.

What about the “C. glabrata MIC” value (C. glabrata (ATCC 90030)) of the same compound?
Its value is “-/-/- ((-) = Not active at the highest test concentration of 20 μg/mL)”.

What about the “C. krusei IC50” value (C. krusei (ATCC 6258)) of the same compound?
The value was “-/-/- ((-) = Not active at the highest test concentration of 20 μg/mL)”.

And the “C. krusei MFC” value (C. krusei (ATCC 6258))?
Its value is “-/-/- ((-) = Not active at the highest test concentration of 20 μg/mL)”.

What about the “C. krusei MIC” value (C. krusei (ATCC 6258)) of the same compound?
Its value is “-/-/- ((-) = Not active at the highest test concentration of 20 μg/mL)”.

What about the “C. neoformans IC50” value [7] of the same compound?
The value was 0.17 µg/mL.

What about the “C. neoformans MFC” value [7] of the same compound?
Its value is 0.63 µg/mL.

What about the “C. neoformans MIC” value [7] of the same compound?
The value was 0.63 µg/mL.

What about the “A. fumigatus IC50” value [8] of the same compound?
The value was “-/-/- ((-) = Not active at the highest test concentration of 20 μg/mL)”.

And the “A. fumigatus MFC” value [8]?
Its value is “-/-/- ((-) = Not active at the highest test concentration of 20 μg/mL)”.

What about the “A. fumigatus MIC” value [8] of the same compound?
The value was “-/-/- ((-) = Not active at the highest test concentration of 20 μg/mL)”.

And the “S. aureus IC50” value [9]?
Its value is 3.0 µg/mL.

And the “S. aureus MBC” value [9]?
Its value is 10 µg/mL.

And the “S. aureus MIC” value [9]?
The value was 5.0 µg/mL.

What about the “MRSA IC50” value [10] of the same compound?
The value was 3.03 µg/mL.

And the “MRSA MBC” value [10]?
Its value is 10 µg/mL.

What about the “MRSA MIC” value [10] of the same compound?
The value was 5.0 µg/mL.

And the “M. intracellulare IC50” value [11]?
The value was 0.80 µg/mL.

And the “M. intracellulare MBC” value [11]?
The value was 5 µg/mL.

What about the “M. intracellulare MIC” value [11] of the same compound?
The value was 1.25 µg/mL.
